# Lipid droplet – hepatic lipid droplet formation modulation | inhibition, % at 6.5 µM | 0.4% of 240,000 active | AML12 mouse hepatocytes, oleate lipid droplets, BODIPY imaging;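 active means lipid droplet intensity inhibited by at least 50%, with more than 500 cells counted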
#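 System: AML12 hepatocytes (mouse). Probe or stimulus: oleic acid at 100 µM to induce lipid droplet formation. Times: overnight treatment with compound plus oleate. Detection: Image-based BODIPY and DAPI two-channel analysis. Evaluation: percent inhibition of filter-corrected integrated lipid droplet intensity per well.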
# TAG inh – triacylglycerol accumulation inhibition; H9c2 cells, Nile Red lipid (TAG) fluorescence; cells loaded with 200 µM oleic acid; inhibition, % at 12.5 µM; AID 651582; 0.66% of 230,000 active;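 active means pattern-corrected inhibition of lipid staining of at least 50% with the nuclear-stain viability signal not falling by more than 50%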;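 further: 0% = DMSO wells and 100% = triacsin C control wells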
# Jurkat NFkB inh – inhibitors of the PMA/ionomycin-induced NF-kB reporter in Jurkat cells; 0.53% of 330,000 active; PMA/ionomycin-induced NF-kB luciferase reporter, luminescence; inhibition, % at 4 µM; in the data active means inhibition above about 50%
# 697 NFkB inh – inhibitors of the PMA/ionomycin-induced NF-kB reporter in 697 B cells | 697 B-cell NF-kB luciferase reporter, 16 h | inhibition, % at 4 µM | 0.33% of 330,000 active | AID 435022; in the data active means inhibition above about 35%
# APP 5UTR inh – APP translation inhibition | SH-SY5Y APP 5'UTR-luciferase reporter, luminescence | inhibition, % at 2 µM | 0.82% of 190,000 active | AID 1285;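 active means inhibition above a set limit, derived from the sample mean plus 3 SD, cut at about 45% in these data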
# aSyn UTR inh – MLPCN primary screen, SNCA 5' untranslated region | alpha-synuclein 5'UTR reporter, inhibitor activity | inhibition, % (tested at 7.5 µM) | 0.82% of 300,000 active | AID 1813; in the data active means inhibition above about 60%;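 further: H4 neuroglioblastoma cells stably carrying SNCA 5'UTR luciferase fusion; 0% = DMSO wells and 100% = positive control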
# 697 NFkB conf – lowers PMA/ionomycin-induced NF-kB signal in 697 B cells; shares compounds with 697 NFkB inh; 697 B-cell NF-kB luciferase, 16 h; inhibition, % at 4 µM; 35% of 2,000 active; in the data active means inhibition mostly above about 28%, no sharp cut-off; inactive means mostly below about 22%
# An asterisk follows results filed as active; i = inactive; · = no result given. Rows were chosen to be rich in hits. Some 1.9% of all compounds tested hit in one or more screens of this group.
SMILES,Lipid droplet,TAG inh,Jurkat NFkB inh,697 NFkB inh,APP 5UTR inh,aSyn UTR inh,697 NFkB conf
CN(C)c1cccc(CNC(=O)c2ccc3nc([C@@H]4O[C@H](CO)[C@H](O)[C@H](O)[C@H]4O)[nH]c3c2)c1,·,-7,·,·,·,·,·
O=C(CSc1nccc(=O)[nH]1)Nc1ccc(Oc2ccccc2)cc1,6,3,7,11,·,24,·
COc1ccc(/C=C/C(=O)O)cc1O,·,·,4,21,·,16,·
O=C(NCC(c1ccco1)N1CCOCC1)c1c(F)cccc1F (stereo unspecified),·,22,-1,12,·,9,·
CC(OC(=O)Cc1n[nH]c(=O)c2ccccc12)C(=O)N(C)c1ccccc1 (stereo unspecified),·,6,·,·,·,·,·
O=C(Nc1ccccc1N1CCCC1)C1CCCO1 (stereo unspecified),·,0,8,-7,·,·,·
CCn1c(SCC(=O)NNC(=O)c2ccccc2)nnc1-c1ccncc1,-12,·,6,42*,-4,7,-2
CCOc1cc(C(=O)OCC(=O)Nc2cc(C)on2)ccc1OCC(C)C,16,1,-4,3,9,34,·
Cc1ccc(SCCSc2nc(C)cc(=O)[nH]2)cc1,-16,8,-14,-85,·,-133,·
O=C(CNS(=O)(=O)c1cccc(Cl)c1)Nc1ccc(-c2nc3ccccc3s2)cc1,-6,·,-127,-319,-129,-42,-229
CC(C)Cn1c(S(=O)(=O)O)nc2ccccc21,0,-5,-3,35*,·,0,-23
CCCCOc1ccc(NC(=O)C(=O)NCCCn2ccnc2)cc1,1,6,10,54*,7,66*,58*
Clc1ccc(-c2nc3nc4ccccc4nc3n2Cc2ccco2)cc1,-4,-14,-103,-418,-51,·,-368
CCn1c(=O)cc(SCC(=O)N2CCN(C)CC2)c2ccccc21,0,28,-4,42*,-4,-6,34*
CCOC(=O)c1cn[nH]c1NC(=S)Nc1ccc(OC)cc1,-8,-33,-128,-371,·,8,-199
CC(=O)Nc1ccc(S(=O)(=O)N2CCC(c3nc4ccc(C)cc4[nH]3)CC2)cc1,·,·,13,38*,9,-21,15
Cc1cccc(C(=O)OCC(=O)NCc2ccc(Cl)cc2)c1,·,-20,·,·,·,·,·
Cc1ccc(NC(=O)C2C3C=CC(O3)C2C(=O)O)c(C)c1 (stereo unspecified),7,·,1,-6,·,-7,·
CCC(C)[C@H](N)c1nnc(SCC(=O)c2ccc(Cl)cc2)o1 (stereo partly specified),-6,·,8,44*,-20,39,32*
CCC(c1nnc(SCC(=O)NC2CCCCC2)n1Cc1ccccc1)N(C)C (stereo unspecified),·,6,4,39*,·,6,2
Cc1ccc(-c2cnn3c(N4CCOCC4)cc(C)nc23)cc1,5,·,-140,-280,·,19,-237
Cc1c(OCc2ccc(C(=O)O)cc2)ccc2c(-c3ccccc3)cc(=O)oc12,11,7,5,37*,·,-3,7
Cc1cc(C)n(-c2ncccc2[N+](=O)[O-])n1,-2,10,5,0,·,3,·
O=C1CC(c2ccc3c(c2)OCO3)Sc2nc3ccccc3n21 (stereo unspecified),·,·,-68,-255,-130,-160,-111
c1ccc2c(c1)CCN(c1nc3cc4c(cc3s1)OCCO4)C2,·,5,-44,-382,-148,75*,-358
SMILES,Lipid droplet,TAG inh,Jurkat NFkB inh,697 NFkB inh,APP 5UTR inh,aSyn UTR inh,697 NFkB conf
Cc1cc(C)c2nc(NC(=O)[C@@H](NC(=O)c3cccc(S(=O)(=O)N4CCOCC4)c3)C(C)C)sc2c1,-1,·,10,54*,-10,31,54*
COc1cccc(N2CCN(S(=O)(=O)c3cc4c(cc3Cl)NC(=O)CO4)CC2)c1,4,8,11,12,·,1,·
CCN1CCN(C(=O)CSc2cc(=O)n(CC)c3ccccc23)CC1,4,23,-4,39*,0,5,54*
CC1(C)C(=O)CC[C@@]2(C)[C@H]1CC[C@@]1(C)CC3=C(CC[C@@H]12)[C@@]1(C)CCC(=O)C(C)(C)[C@@H]1CC3,·,·,-6,7,·,·,·
Cc1ccc(CNC(=O)C2CC(=O)N(c3ccc(OCC(=O)N4CCCC4)cc3)C2)cc1 (stereo unspecified),13,-5,-25,-11,-4,-8,·
O=C(Nc1ccc2c(c1)OCO2)c1cc(C2CCCCN2S(=O)(=O)c2ccccc2)on1 (stereo unspecified),·,24,·,·,·,·,·
CN1CCN(C2=C(NS(=O)(=O)c3cccs3)C(=O)c3ccccc3C2=O)CC1,-8,16,31,11,·,21,·
COc1cc(-c2noc(C)c2C(=O)NCCc2c[nH]c3ccccc23)cc(OC)c1OC,·,1,3,14,·,-24,·
C[C@H](NC(=O)CCC1CCC(=O)N1)c1ccccc1 (stereo partly specified),·,0,14,1,·,-1,·
N/C(Cc1cccc2ccccc12)=N\OC(=O)c1ccc(Br)o1,-9,·,·,·,1,·,·
Cc1ccc(NC(=O)C2CC(=O)N(c3ccccc3Cl)C2)cc1S(=O)(=O)N1CCOCC1 (stereo unspecified),·,1,·,·,·,·,·
CCc1ccc(CC2S/C(=C(\C#N)C(C)=O)NC2=O)cc1 (stereo unspecified),·,7,-6,-184,6,20,·
Cc1cc(-c2cc(C(=O)NCc3ccccc3)on2)nc(NC2CCCC2)n1,·,12,2,5,·,29,·
COc1ccc(NC(=O)N2c3ccccc3C(C)=CC2(C)C)cc1,-4,-15,-10,5,4,-47,·
Cc1cccc(CSCC(=O)N2CCN(S(=O)(=O)c3ccccc3C#N)CC2)c1,·,-3,·,·,·,·,·
CCSc1ncc(Cl)c(C(=O)Nc2sc3c(c2C(=O)NCc2cccnc2)CCCC3)n1,·,·,14,38*,-15,7,25*
CSCCC(NC(=O)OC(C)(C)C)C(=O)Oc1ccc2c(=O)c(-c3ccc4c(c3)OCCO4)coc2c1 (stereo unspecified),·,7,-97,-265,-173,·,-253
CCc1nc2c(OCCC3CCCCC3)cccn2c1N(C)C(=O)C(C)C,·,-2,·,·,·,·,·
CC1(C)CC2CC(C)(CN2S(=O)(=O)c2ccc(C(=O)Nc3ccc(S(=O)(=O)N4CCOCC4)cc3)cc2)C1 (stereo unspecified),-31,-12,34,54*,-5,-3,35*
N=c1ccn(Cc2c(Cl)cccc2Cl)cc1,-4,-15,42,47*,·,13,57*
O=[N+]([O-])c1ccc(Sc2cc[n+]([O-])c3ccccc23)c([N+](=O)[O-])c1,-2,-21,28,37*,·,-19,50*
Cc1nc(N2CCC(C)CC2)c2c(C)c(C(=O)O)sc2n1,-2,4,5,35*,15,20,20
CCOC(=O)C1=CC[C@]2(C)c3c(c4ccccc4n3C)C(=O)C1N2C,·,7,-6,-1,·,·,·

# Bioassay records (PubChem)
